Laboratory results reported in ChEMBL document CHEMBL3259614, “Design, synthesis, and structure-activity relationship studies of novel fused heterocycles-linked triazoles with good activity and water solubility” (J Med Chem, 2014).
≈ marks a conversion by molar mass, not a printed value.

What was measured:
Candida parapsilosis = assay: Antimicrobial activity against Candida parapsilosis 22019 after 24 hrs by serial dilution method; format: functional; conditions: Lodderomyces parapsilosis, 22019, 24 h
Summary of the method: (§1)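 Broth serial dilution MIC in 96-well plates following NCCLS/CLSI methods. Compounds were dissolved in DMSO and serially diluted in growth medium, with incubation at 35 °C. […] C. parapsilosis 22019 served as the quality-control strain in each assay.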

Candida albicans [1] = assay: Antimicrobial activity against Candida albicans SC5314 after 24 hrs by serial dilution method; format: functional; conditions: SC5314, 24 h; summary of the method: as §1
[2] = Aqueous solubility of the compound in phosphate buffer at pH 7.4; format: physicochemical
Summary of the method: (§2)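 Excess solid was stirred for 3 h in pH 1.2 hydrochloric acid or pH 7.4 phosphate buffer, then filtered through 0.45 μm. Absorbance at the UV maximum was compared with a methanol standard, C′ = A′C/A, with values reported in mg/mL. Determined at 30 °C; mean ± SD, n = 3.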

[3] = Aqueous solubility of the compound in hydrochloric acid solution at pH 1.2; format: physicochemical; summary of the method: as §2
Candida albicans [4] = assay: Antimicrobial activity against Candida albicans Y0109 after 24 hrs by serial dilution method; format: functional; conditions: Y0109, 24 h; summary of the method: as §1
Nakaseomyces glabratus = assay: Antimicrobial activity against Candida glabrata 537 after 24 hrs by serial dilution method; format: functional; conditions: Nakaseomyces glabratus, 537, 24 h; summary of the method: as §1
Aspergillus fumigatus = assay: Antimicrobial activity against Aspergillus fumigatus 7544 after 48 hrs by serial dilution method; format: functional; conditions: Aspergillus fumigatus, 7544, 48 h; summary of the method: as §1
Cryptococcus neoformans = assay: Antimicrobial activity against Cryptococcus neoformans 32609 after 72 hrs by serial dilution method; format: functional; conditions: Cryptococcus neoformans, 32609, 72 h; summary of the method: as §1

MIC (Candida parapsilosis)	MIC (Candida albicans [1])	solubility [3]	MIC (Candida albicans [4])	MIC (Nakaseomyces glabratus)	MIC (Aspergillus fumigatus)	MIC (Cryptococcus neoformans)	Compound	solubility [2]
0.0312 µg/mL (≈ 0.0691 µM)	0.0312 µg/mL (≈ 0.0691 µM)	5900 µg/mL (≈ 13000 µM)	0.0312 µg/mL (≈ 0.0691 µM)	0.0312 µg/mL (≈ 0.0691 µM)	32 µg/mL (≈ 70.7 µM)	0.0312 µg/mL (≈ 0.0691 µM)	C[C@@H](N1CCn2nc(-c3cccnc3)nc2C1)[C@](O)(Cn1cncn1)c1ccc(F)cc1F	1820 µg/mL (≈ 4010 µM)
0.5 µg/mL (≈ 1.07 µM)	0.5 µg/mL (≈ 1.07 µM)	1250 µg/mL (≈ 2670 µM)	0.5 µg/mL (≈ 1.07 µM)	0.5 µg/mL (≈ 1.07 µM)	16 µg/mL (≈ 34.2 µM)	0.125 µg/mL (≈ 0.267 µM)	C[C@@H](N1CCc2nc(-c3ccccc3)sc2C1)[C@](O)(Cn1cncn1)c1ccc(F)cc1F	130 µg/mL (≈ 278 µM)
0.125 µg/mL (≈ 0.267 µM)	0.0312 µg/mL (≈ 0.0667 µM)	10100 µg/mL (≈ 21500 µM)	0.0312 µg/mL (≈ 0.0667 µM)	0.125 µg/mL (≈ 0.267 µM)	2 µg/mL (≈ 4.27 µM)	0.0625 µg/mL (≈ 0.133 µM)	C[C@@H](N1CCc2nc(-c3cccnc3)sc2C1)[C@](O)(Cn1cncn1)c1ccc(F)cc1F	2360 µg/mL (≈ 5040 µM)
16 µg/mL (≈ 29.9 µM)	4 µg/mL (≈ 7.48 µM)		8 µg/mL (≈ 15 µM)	16 µg/mL (≈ 29.9 µM)	32 µg/mL (≈ 59.9 µM)	8 µg/mL (≈ 15 µM)	C[C@@H](N1CCc2sc(-c3ccc(C(F)(F)F)cc3)cc2C1)[C@](O)(Cn1cncn1)c1ccc(F)cc1F	
16 µg/mL (≈ 31.9 µM)	4 µg/mL (≈ 7.98 µM)		8 µg/mL (≈ 16 µM)	16 µg/mL (≈ 31.9 µM)	32 µg/mL (≈ 63.9 µM)	8 µg/mL (≈ 16 µM)	C[C@@H](N1CCc2sc(-c3ccc(Cl)cc3)cc2C1)[C@](O)(Cn1cncn1)c1ccc(F)cc1F	
4 µg/mL (≈ 8.32 µM)	1 µg/mL (≈ 2.08 µM)		2 µg/mL (≈ 4.16 µM)	4 µg/mL (≈ 8.32 µM)	8 µg/mL (≈ 16.6 µM)	4 µg/mL (≈ 8.32 µM)	Cc1ccc(-c2cc3c(s2)CCN([C@H](C)[C@](O)(Cn2cncn2)c2ccc(F)cc2F)C3)cc1	
8 µg/mL (≈ 16.3 µM)	2 µg/mL (≈ 4.07 µM)		8 µg/mL (≈ 16.3 µM)	8 µg/mL (≈ 16.3 µM)	64 µg/mL (≈ 130 µM)	4 µg/mL (≈ 8.14 µM)	C[C@@H](N1CCc2sc(-c3ccc(C#N)cc3)cc2C1)[C@](O)(Cn1cncn1)c1ccc(F)cc1F	
2 µg/mL (≈ 4.16 µM)	1 µg/mL (≈ 2.08 µM)		2 µg/mL (≈ 4.16 µM)	4 µg/mL (≈ 8.32 µM)	16 µg/mL (≈ 33.3 µM)	4 µg/mL (≈ 8.32 µM)	Cc1cccc(-c2cc3c(s2)CCN([C@H](C)[C@](O)(Cn2cncn2)c2ccc(F)cc2F)C3)c1	
4 µg/mL (≈ 8.26 µM)	1 µg/mL (≈ 2.06 µM)		2 µg/mL (≈ 4.13 µM)	1 µg/mL (≈ 2.06 µM)	8 µg/mL (≈ 16.5 µM)	1 µg/mL (≈ 2.06 µM)	C[C@@H](N1CCc2sc(-c3cccc(F)c3)cc2C1)[C@](O)(Cn1cncn1)c1ccc(F)cc1F	
4 µg/mL (≈ 8.14 µM)	2 µg/mL (≈ 4.07 µM)		4 µg/mL (≈ 8.14 µM)	8 µg/mL (≈ 16.3 µM)	64 µg/mL (≈ 130 µM)	2 µg/mL (≈ 4.07 µM)	C[C@@H](N1CCc2sc(-c3cccc(C#N)c3)cc2C1)[C@](O)(Cn1cncn1)c1ccc(F)cc1F	
4 µg/mL (≈ 7.98 µM)	2 µg/mL (≈ 3.99 µM)		2 µg/mL (≈ 3.99 µM)	8 µg/mL (≈ 16 µM)	> 64 µg/mL	4 µg/mL (≈ 7.98 µM)	C[C@@H](N1CCc2sc(-c3cccc(Cl)c3)cc2C1)[C@](O)(Cn1cncn1)c1ccc(F)cc1F	
2 µg/mL (≈ 3.74 µM)	1 µg/mL (≈ 1.87 µM)		0.5 µg/mL (≈ 0.935 µM)	1 µg/mL (≈ 1.87 µM)	32 µg/mL (≈ 59.9 µM)	0.5 µg/mL (≈ 0.935 µM)	C[C@@H](N1CCc2sc(-c3cccc(C(F)(F)F)c3)cc2C1)[C@](O)(Cn1cncn1)c1ccc(F)cc1F	
4 µg/mL (≈ 8.54 µM)	2 µg/mL (≈ 4.27 µM)		4 µg/mL (≈ 8.54 µM)	8 µg/mL (≈ 17.1 µM)	> 32 µg/mL	4 µg/mL (≈ 8.54 µM)	C[C@@H](N1CCc2sc(-c3cncnc3)cc2C1)[C@](O)(Cn1cncn1)c1ccc(F)cc1F	
2 µg/mL (≈ 4.06 µM)	1 µg/mL (≈ 2.03 µM)		4 µg/mL (≈ 8.12 µM)	2 µg/mL (≈ 4.06 µM)	32 µg/mL (≈ 65 µM)	1 µg/mL (≈ 2.03 µM)	C[C@@H](N1CCc2sc(-c3ccc(C#N)nc3)cc2C1)[C@](O)(Cn1cncn1)c1ccc(F)cc1F	
4 µg/mL (≈ 8.56 µM)	1 µg/mL (≈ 2.14 µM)		2 µg/mL (≈ 4.28 µM)	8 µg/mL (≈ 17.1 µM)	> 32 µg/mL	4 µg/mL (≈ 8.56 µM)	C[C@@H](N1CCc2sc(-c3ccncc3)cc2C1)[C@](O)(Cn1cncn1)c1ccc(F)cc1F	
4 µg/mL (≈ 8.56 µM)	1 µg/mL (≈ 2.14 µM)		8 µg/mL (≈ 17.1 µM)	2 µg/mL (≈ 4.28 µM)	32 µg/mL (≈ 68.4 µM)	4 µg/mL (≈ 8.56 µM)	C[C@@H](N1CCc2sc(-c3cccnc3)cc2C1)[C@](O)(Cn1cncn1)c1ccc(F)cc1F	
2 µg/mL (≈ 4.26 µM)	1 µg/mL (≈ 2.13 µM)		0.5 µg/mL (≈ 1.07 µM)	1 µg/mL (≈ 2.13 µM)	32 µg/mL (≈ 68.2 µM)	0.5 µg/mL (≈ 1.07 µM)	C[C@@H](N1CCc2cc(Br)sc2C1)[C@](O)(Cn1cncn1)c1ccc(F)cc1F	
2 µg/mL (≈ 4.28 µM)	1 µg/mL (≈ 2.14 µM)		4 µg/mL (≈ 8.56 µM)	2 µg/mL (≈ 4.28 µM)	32 µg/mL (≈ 68.4 µM)	1 µg/mL (≈ 2.14 µM)	C[C@@H](N1CCc2cc(-c3ccncc3)sc2C1)[C@](O)(Cn1cncn1)c1ccc(F)cc1F	
1 µg/mL (≈ 2.14 µM)	0.5 µg/mL (≈ 1.07 µM)		1 µg/mL (≈ 2.14 µM)	1 µg/mL (≈ 2.14 µM)	8 µg/mL (≈ 17.1 µM)	0.5 µg/mL (≈ 1.07 µM)	C[C@@H](N1CCc2cc(-c3cccnc3)sc2C1)[C@](O)(Cn1cncn1)c1ccc(F)cc1F	
0.5 µg/mL (≈ 1.07 µM)	0.5 µg/mL (≈ 1.07 µM)		0.25 µg/mL (≈ 0.534 µM)	1 µg/mL (≈ 2.13 µM)	16 µg/mL (≈ 34.1 µM)	0.5 µg/mL (≈ 1.07 µM)	C[C@@H](N1CCc2cc(-c3cncnc3)sc2C1)[C@](O)(Cn1cncn1)c1ccc(F)cc1F	
4 µg/mL (≈ 8.12 µM)	2 µg/mL (≈ 4.06 µM)		4 µg/mL (≈ 8.12 µM)	4 µg/mL (≈ 8.12 µM)	32 µg/mL (≈ 65 µM)	4 µg/mL (≈ 8.12 µM)	C[C@@H](N1CCc2cc(-c3ccc(C#N)nc3)sc2C1)[C@](O)(Cn1cncn1)c1ccc(F)cc1F	
							C[C@@H](N1CCc2nc(-c3cncnc3)sc2C1)[C@](O)(Cn1cncn1)c1ccc(F)cc1F.Cl	14800 µg/mL
							CS(=O)(=O)O.C[C@@H](N1CCc2nc(-c3cncnc3)sc2C1)[C@](O)(Cn1cncn1)c1ccc(F)cc1F	12000 µg/mL
							C[C@@H](N1CCc2nc(-c3cncnc3)sc2C1)[C@](O)(Cn1cncn1)c1ccc(F)cc1F.Cc1ccc(S(=O)(=O)O)cc1	5800 µg/mL
							C[C@@H](N1CCc2nc(-c3cncnc3)sc2C1)[C@](O)(Cn1cncn1)c1ccc(F)cc1F.O=S(=O)(O)O	108000 µg/mL
							Br.C[C@@H](N1CCc2nc(-c3cncnc3)sc2C1)[C@](O)(Cn1cncn1)c1ccc(F)cc1F	12100 µg/mL
							C[C@@H](N1CCc2nc(-c3cncnc3)sc2C1)[C@](O)(Cn1cncn1)c1ccc(F)cc1F.O=P(O)(O)O	8330 µg/mL
0.125 µg/mL (≈ 0.286 µM)	0.0625 µg/mL (≈ 0.143 µM)	3 µg/mL (≈ 6.86 µM)	0.0625 µg/mL (≈ 0.143 µM)	≤ 0.125 µg/mL	1 µg/mL (≈ 2.29 µM)	≤ 0.0625 µg/mL	C[C@@H](c1nc(-c2ccc(C#N)cc2)cs1)[C@](O)(Cn1cncn1)c1ccc(F)cc1F [RAVUCONAZOLE]	

Compound	MIC (Candida parapsilosis)	MIC (Candida albicans [1])	solubility [3]	MIC (Candida albicans [4])	MIC (Nakaseomyces glabratus)	MIC (Aspergillus fumigatus)	MIC (Cryptococcus neoformans)	solubility [2]
C[C@@H]1[C@H](O)[C@@H](C)/C=C/C=C/C=C/C=C/C=C/C=C/C=C/[C@H](O[C@@H]2O[C@H](C)[C@@H](O)[C@H](N)[C@@H]2O)C[C@@H]2O[C@](O)(C[C@@H](O)C[C@@H](O)[C@H](O)CC[C@@H](O)C[C@@H](O)CC(=O)O[C@H]1C)C[C@H](O)[C@H]2C(=O)O [AMPHOTERICIN B]	0.5 µg/mL (≈ 0.541 µM)	1 µg/mL (≈ 1.08 µM)		1 µg/mL (≈ 1.08 µM)	0.5 µg/mL (≈ 0.541 µM)	4 µg/mL (≈ 4.33 µM)	1 µg/mL (≈ 1.08 µM)	
